# Active and inactive are the calls of the source. The calls are words filed in the database; no cut-off is given here. Residues, ends and D or L forms follow the SMILES beside them. *: point of attachment. X1 = O=C(c1ccc(-c2c3nc(c(-c4ccccc4)c4ccc([nH]4)c(-c4ccccc4)c4nc(c(-c5ccccc5)c5ccc2[nH]5)C=C4)CC3)cc1)*; Ahx = NCCCCCC(=O)O
# Biological target: T1, Neuropilin-1 (Homo sapiens, UniProt O14786)
# Assay: Displacement of biotinylated VEGF165 from recombinant NRP1 after 2 hrs by competitive binding assay
# How it was run: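 Plates coated overnight at room temperature with recombinant chimeric NRP-1 in PBS, then blocked with PBS/0.5% BSA for 1 h at 37 °C. Biotinylated VEGF165 (5 ng/mL; 110 pM), with heparin present, competed with increasing competitor concentrations for 2 h at room temperature. Bound label was detected with streptavidin-HRP, 20 min at room temperature, then stopped and read at 450 nm. IC50 was derived by the median effect method.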
# T1 sequence (O14786 whole entry): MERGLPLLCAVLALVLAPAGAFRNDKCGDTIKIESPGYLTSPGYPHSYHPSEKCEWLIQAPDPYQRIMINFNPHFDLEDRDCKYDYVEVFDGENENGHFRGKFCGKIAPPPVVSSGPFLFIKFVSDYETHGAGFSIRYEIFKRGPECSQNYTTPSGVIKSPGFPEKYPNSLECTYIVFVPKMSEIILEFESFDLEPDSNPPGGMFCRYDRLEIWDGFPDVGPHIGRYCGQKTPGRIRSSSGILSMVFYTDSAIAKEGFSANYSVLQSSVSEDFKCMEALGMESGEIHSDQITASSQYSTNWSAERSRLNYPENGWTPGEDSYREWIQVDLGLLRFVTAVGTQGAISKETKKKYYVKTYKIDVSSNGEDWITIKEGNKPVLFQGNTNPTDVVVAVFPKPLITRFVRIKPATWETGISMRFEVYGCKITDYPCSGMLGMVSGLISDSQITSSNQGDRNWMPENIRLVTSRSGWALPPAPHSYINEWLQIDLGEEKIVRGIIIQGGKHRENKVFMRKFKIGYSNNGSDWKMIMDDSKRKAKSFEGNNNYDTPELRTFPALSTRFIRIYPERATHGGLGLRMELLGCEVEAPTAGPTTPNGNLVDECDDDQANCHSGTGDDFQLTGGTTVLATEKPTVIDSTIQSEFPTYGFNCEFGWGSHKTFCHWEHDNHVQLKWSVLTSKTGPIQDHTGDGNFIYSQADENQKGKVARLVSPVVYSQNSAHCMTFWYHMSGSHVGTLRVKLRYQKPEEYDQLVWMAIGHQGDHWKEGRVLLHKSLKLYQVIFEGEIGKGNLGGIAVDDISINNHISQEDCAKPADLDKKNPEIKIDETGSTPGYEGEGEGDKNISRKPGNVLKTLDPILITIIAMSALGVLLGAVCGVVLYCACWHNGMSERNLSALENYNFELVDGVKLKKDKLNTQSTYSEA
row,IC50 [µM],Compound
1,171,CC(C)C[C@H](NC(=O)[C@H](Cc1c[nH]c2ccccc12)NC(=O)[C@@H](NC(=O)[C@H](C)NC(=O)CCCCCNC(=O)c1ccc(-c2c3nc(c(-c4ccccc4)c4ccc([nH]4)c(-c4ccccc4)c4nc(c(-c5ccccc5)c5ccc2[nH]5)C=C4)CC3)cc1)[C@@H](C)O)C(=O)N1CCC[C@H]1C(=O)N1CCC[C@H]1C(=O)N[C@@H](CCCNC(=N)N)C(=O)O ({X1-Ahx}-ATWLPPR-OH)
2,92,CC1(C)O[C@@H]2[C@H](O1)[C@H](CN(CCNC(=N)N)C(=N)N)O[C@@H]2CC(=O)NCCc1c[nH]c2ccccc12

# Biological target: T1, Neuropilin-1
# Assay: Inhibition of biotinylated VEGF165 binding to recombinant NRP1 at 100 uM after 2 hrs by competitive binding assay
# How it was run: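 NRP-1-coated wells were blocked with PBS/0.5% BSA for 1 h at 37 °C. Biotinylated VEGF165 was added with competitor at 100 µM for 2 h at room temperature, then washed. Detection used streptavidin-HRP, 20 min at room temperature, stop solution and OD at 450 nm. Results are absorbance relative to blocking-buffer-only wells, three wells per condition.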
row,Compound,inhibition
1,CC1(C)O[C@@H]2[C@H](O1)[C@H](CNCCN)O[C@@H]2CC(=O)NCCc1c[nH]c2ccccc12,Active
2,CC(=O)O[C@H](C)CNC(=O)C[C@H]1O[C@@H](CNCCNC(=N)N)[C@H]2OC(C)(C)O[C@H]21,Active
3,CC(=O)O[C@H](C)CNC(=O)C[C@H]1O[C@@H](CNCCN/C(=N\C(=O)OC(C)(C)C)NC(=O)OC(C)(C)C)[C@H]2OC(C)(C)O[C@H]21,Active
4,CC1(C)O[C@@H]2[C@H](O1)[C@H](CNCCNc1ccccn1)O[C@@H]2CC(=O)NCCc1c[nH]c2ccccc12,Active
5,C[C@@H](O)CNC(=O)C[C@H]1O[C@@H](CN[C@@H](CCCNC(=N)N)C(=O)O)[C@H]2OC(C)(C)O[C@H]21,Active
6,CC1(C)O[C@@H]2[C@H](O1)[C@H](CN(CCN/C(=N/C(=O)OCc1ccccc1)NC(=O)OCc1ccccc1)/C(=N/C(=O)OCc1ccccc1)NC(=O)OCc1ccccc1)O[C@@H]2CC(=O)NCCc1c[nH]c2ccccc12,Active
7,C[C@@H](O)CNC(=O)C[C@H]1O[C@@H](CNCCc2nc3ccccc3[nH]2)[C@H]2OC(C)(C)O[C@H]21,Active
8,COC(=O)[C@H](CCCNC(=N)N)NC[C@@H]1O[C@H](CC(=O)NCCc2c[nH]c3ccccc23)[C@@H]2OC(C)(C)O[C@@H]21,Active
9,CC(=O)O[C@H](C)CNC(=O)C[C@H]1O[C@@H](CNCCN)[C@H]2OC(C)(C)O[C@H]21,Active
10,CC(=O)O[C@H](C)CNC(=O)C[C@H]1O[C@@H](CNCc2ccncc2)[C@H]2OC(C)(C)O[C@H]21,Active
11,CC(=O)O[C@H](C)CNC(=O)C[C@H]1O[C@@H](CNCCNC(=O)OCc2ccccc2)[C@H]2OC(C)(C)O[C@H]21,Active
12,CC1(C)O[C@@H]2[C@H](O1)[C@H](CN[C@@H](CCCNC(=N)N)C(=O)O)O[C@@H]2CC(=O)NCCc1c[nH]c2ccccc12,Active
13,H-ATWLPPR-OH,Active
14,COC(=O)[C@H](CCCNC(=N)N)NC[C@@H]1O[C@H](CC(=O)NC[C@@H](C)OC(C)=O)[C@@H]2OC(C)(C)O[C@@H]21,Active
15,CC1(C)O[C@@H]2[C@H](O1)[C@H](CN1CCN(C(=N)N)C1=O)O[C@@H]2CC(=O)NCCc1c[nH]c2ccccc12,Active
16,CC(C)(C)OC(=O)/N=C(\NCCNC[C@@H]1O[C@H](CC(=O)NCCc2c[nH]c3ccccc23)[C@@H]2OC(C)(C)O[C@@H]21)NC(=O)OC(C)(C)C,Active
17,CC1(C)O[C@@H]2[C@H](O1)[C@H](CNCc1ccccc1)O[C@@H]2CC(=O)NCCc1c[nH]c2ccccc12,Active
18,CC1(C)O[C@@H]2[C@H](O1)[C@H](CNCCNC(=O)OCc1ccccc1)O[C@@H]2CC(=O)NCCc1c[nH]c2ccccc12,Active
19,CC1(C)O[C@@H]2[C@H](O1)[C@H](CNCCNc1ncccn1)O[C@@H]2CC(=O)NCCc1c[nH]c2ccccc12,Active
20,C[C@@H](O)CNC(=O)C[C@H]1O[C@@H](CNCc2nc3ccccc3[nH]2)[C@H]2OC(C)(C)O[C@H]21,Active
21,CC1(C)O[C@@H]2[C@H](O1)[C@H](CNCc1ccncc1)O[C@@H]2CC(=O)NCCc1c[nH]c2ccccc12,Active
22,CC(=O)O[C@H](C)CNC(=O)C[C@H]1O[C@@H](CNCc2nc3ccccc3[nH]2)[C@H]2OC(C)(C)O[C@H]21,Active

# The next lines start with the values.
row,inhibition,Compound
1,Active,CC1(C)O[C@@H]2[C@H](O1)[C@H](CNCCNC(=N)N)O[C@@H]2CC(=O)NCCc1c[nH]c2ccccc12
2,Active,CC(C)C[C@H](NC(=O)[C@H](Cc1c[nH]c2ccccc12)NC(=O)[C@@H](NC(=O)[C@H](C)NC(=O)CCCCCNC(=O)c1ccc(-c2c3nc(c(-c4ccccc4)c4ccc([nH]4)c(-c4ccccc4)c4nc(c(-c5ccccc5)c5ccc2[nH]5)C=C4)CC3)cc1)[C@@H](C)O)C(=O)N1CCC[C@H]1C(=O)N1CCC[C@H]1C(=O)N[C@@H](CCCNC(=N)N)C(=O)O ({X1-Ahx}-ATWLPPR-OH)
3,Active,CC1(C)O[C@@H]2[C@H](O1)[C@H](CNCc1nc3ccccc3[nH]1)O[C@@H]2CC(=O)NCCc1c[nH]c2ccccc12
4,Active,CC(C)(C)OC(=O)/N=C(/NC(=O)OC(C)(C)C)N1CCN(C[C@@H]2O[C@H](CC(=O)NCCc3c[nH]c4ccccc34)[C@@H]3OC(C)(C)O[C@@H]32)C1=O
5,Active,CC(=O)O[C@H](C)CNC(=O)C[C@H]1O[C@@H](CNCCNc2ccccn2)[C@H]2OC(C)(C)O[C@H]21
6,Active,C[C@@H](O)CNC(=O)C[C@H]1O[C@@H](CNCc2ccccc2)[C@H]2OC(C)(C)O[C@H]21
7,Active,C[C@@H](O)CNC(=O)C[C@H]1O[C@@H](CNCCNc2ccccn2)[C@H]2OC(C)(C)O[C@H]21
8,Active,CC(=O)O[C@H](C)CNC(=O)C[C@H]1O[C@@H](CNCCc2nc3ccccc3[nH]2)[C@H]2OC(C)(C)O[C@H]21
9,Active,CC(=O)O[C@H](C)CNC(=O)C[C@H]1O[C@@H](CN(CCN/C(=N/C(=O)OCc2ccccc2)NC(=O)OCc2ccccc2)/C(=N/C(=O)OCc2ccccc2)NC(=O)OCc2ccccc2)[C@H]2OC(C)(C)O[C@H]21
10,65%,CC1(C)O[C@@H]2[C@H](O1)[C@H](CN(CCNC(=N)N)C(=N)N)O[C@@H]2CC(=O)NCCc1c[nH]c2ccccc12
11,Active,C[C@@H](O)CNC(=O)C[C@H]1O[C@@H](CNCc2ccncc2)[C@H]2OC(C)(C)O[C@H]21
12,Active,CC1(C)O[C@@H]2[C@H](O1)[C@H](CNCCc1nc3ccccc3[nH]1)O[C@@H]2CC(=O)NCCc1c[nH]c2ccccc12
13,Active,C[C@@H](O)CNC(=O)C[C@H]1O[C@@H](CN(CCNC(=N)N)C(=N)N)[C@H]2OC(C)(C)O[C@H]21

# Biological target: T1, Neuropilin-1
# Assay: Inhibition of VEGF binding to NRP1 expressed in CHO cells
# Assay type: cell-based
row,IC50 [µM],Compound
1,19,H-ATWLPPR-OH
